How the values were obtained:
[1] = folding enthalpy; higher = less favourable; fluorescence melt of hairpins on a sequencing array, two-state fit; details: sodium 0.088 M
How it was run: (§1)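 Cy3 fluorescence of library hairpins on a sequenced MiSeq flow cell, with annealed Cy3 and quencher oligos, was imaged in 50 mM Na-HEPES pH 8.0, 25 mM NaCl in 2.5 °C steps up to 60 °C. Signals were normalised to pre-quench Cy3 and to control variants. Melting temperature and folding enthalpy came from bootstrapped two-state fits, inverse-variance combined over four replicates. Fitted temperatures were raised by 9.35 °C to match UV melts.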

[2] = melting temperature; fluorescence melt of hairpins on a sequencing array, two-state fit, raised by 9.35 °C to match UV melts; details: sodium 0.088 M
How it was run: as §1

Sequence | folding enthalpy [1] | Tm [2]
GATCCATCGTTGGATC ((((((....)))))) | -43.1 kcal/mol | 51.7 °C
GATCCATGGTGGATC ((((((...)))))) | -36 kcal/mol | 50.6 °C
GATCCATTAATGGATC ((((((....)))))) | -38.7 kcal/mol | 54.8 °C
GATCCATTACTGGATC ((((((....)))))) | -29.9 kcal/mol | 51.1 °C
GATCCATTAGTGGATC ((((((....)))))) | -36.8 kcal/mol | 53 °C
GATCCATTGATGGATC ((((((....)))))) | -40.5 kcal/mol | 53.5 °C
GATCCATTTGTGGATC ((((((....)))))) | -44.5 kcal/mol | 54.7 °C
GATCCCAATAGGGATC ((((((....)))))) | -36.5 kcal/mol | 64.8 °C
GATCCCAATCGGGATC ((((((....)))))) | -40.2 kcal/mol | 61.6 °C
GATCCCAATTGGGATC ((((((....)))))) | -38.2 kcal/mol | 61.5 °C
GATCCCACTCGGGATC ((((((....)))))) | -38.1 kcal/mol | 61.8 °C
GATCCCAGACGGGATC ((((((....)))))) | -37.1 kcal/mol | 58.6 °C
GATCCCAGAGGGGATC ((((((....)))))) | -32.2 kcal/mol | 60.9 °C
GATCCCAGCAGGGATC ((((((....)))))) | -34.6 kcal/mol | 66.3 °C
GATCCCAGCTGGGATC ((((((....)))))) | -46.9 kcal/mol | 62.3 °C
GATCCCAGGAGGGATC ((((((....)))))) | -32.2 kcal/mol | 59.9 °C
GATCCCAGGCGGGATC ((((((....)))))) | -34 kcal/mol | 61.1 °C
GATCCCAGGTGGGATC ((((((....)))))) | -37 kcal/mol | 60.1 °C
GATCCCATCGGGGATC ((((((....)))))) | -31.1 kcal/mol | 59.9 °C
GATCCCCAATGGGATC ((((((....)))))) | -34.5 kcal/mol | 59.7 °C
GATCCCCACAGGGATC ((((((....)))))) | -23 kcal/mol | 66.4 °C
GATCCCCAGAGGGATC ((((((....)))))) | -31.7 kcal/mol | 59.8 °C
GATCCCCAGCGGGATC ((((((....)))))) | -30.7 kcal/mol | 59.8 °C
GATCCCCATTGGGATC ((((((....)))))) | -37.6 kcal/mol | 59.6 °C

Sequence | folding enthalpy [1] | Tm [2]
GATCCCCCTTGGGATC ((((((....)))))) | -39.8 kcal/mol | 57.7 °C
GATCCCCGATGGGATC ((((((....)))))) | -34.5 kcal/mol | 60.9 °C
GATCCCGAAAGGGTTATC ((((((....)))..))) | -8.18 kcal/mol | 27.5 °C
GATCCCGACGGGATC ((((((...)))))) | -28.4 kcal/mol | 68 °C
GATCCCGCCGGGATC ((((((...)))))) | -39.7 kcal/mol | 67.6 °C
GATCCCGCTCGGGATC ((((((....)))))) | -34 kcal/mol | 65.8 °C
GATCCCGGAAACAGGATC (((((.(....).))))) | -28.8 kcal/mol | 38.8 °C
GATCCCGGATGGGATC ((((((....)))))) | -28 kcal/mol | 67.8 °C
GATCCCGGGGGGGATC ((((((....)))))) | -33.7 kcal/mol | 62 °C
GATCCCGTCCGGGATC ((((((....)))))) | -42 kcal/mol | 67.9 °C
GATCCCGTCTGGGATC ((((((....)))))) | -39.2 kcal/mol | 65.5 °C
GATCCCGTGGGGGATC ((((((....)))))) | -31.9 kcal/mol | 60 °C
GATCCCTAAGGGGATC ((((((....)))))) | -35.2 kcal/mol | 61.1 °C
GATCCCTAATGGGATC ((((((....)))))) | -38.3 kcal/mol | 57.6 °C
GATCCCTACAGGGATC ((((((....)))))) | -36.2 kcal/mol | 65.6 °C
GATCCCTATAGGGATC ((((((....)))))) | -45.4 kcal/mol | 65.6 °C
GATCCCTCAAGGGATC ((((((....)))))) | -40 kcal/mol | 60.9 °C
GATCCCTCTCGGGATC ((((((....)))))) | -34.3 kcal/mol | 63.5 °C
GATCCCTGAAGGGATC ((((((....)))))) | -32.8 kcal/mol | 64.1 °C
GATCCCTGACGGGATC ((((((....)))))) | -38.6 kcal/mol | 58.1 °C
GATCCCTGAGGGATC ((((((...)))))) | -34.7 kcal/mol | 59.6 °C
GATCCCTGCTGGGATC ((((((....)))))) | -39.5 kcal/mol | 60.2 °C
GATCCCTTAAGGGATC ((((((....)))))) | -39.4 kcal/mol | 65.6 °C
GATCCCTTTGGGATC ((((((...)))))) | -40.6 kcal/mol | 63.5 °C

Sequence | folding enthalpy [1] | Tm [2]
GATCCGAAACCGGATC ((((((....)))))) | -38 kcal/mol | 53.4 °C
GATCCGAAAGCGGATC ((((((....)))))) | -34 kcal/mol | 53.1 °C
GATCCGAACCCGGATC ((((((....)))))) | -38.9 kcal/mol | 54.8 °C
GATCCGAAGGCGGATC ((((((....)))))) | -28.4 kcal/mol | 52.3 °C
GATCCGAATACGGATC ((((((....)))))) | -38.6 kcal/mol | 57.5 °C
GATCCGACTACGGATC ((((((....)))))) | -35.6 kcal/mol | 57.1 °C
GATCCGACTCGGATC ((((((...)))))) | -38.9 kcal/mol | 55.7 °C
GATCCGAGGACGGATC ((((((....)))))) | -33.9 kcal/mol | 56.5 °C
GATCCGAGGGCGGATC ((((((....)))))) | -31.5 kcal/mol | 55.3 °C
GATCCGATGCCGGATC ((((((....)))))) | -40.1 kcal/mol | 56.1 °C
GATCCGCAACCGGATC ((((((....)))))) | -39.3 kcal/mol | 55.1 °C
GATCCGCACGCGGATC ((((((....)))))) | -39.1 kcal/mol | 67.6 °C
GATCCGCAGACGGATC ((((((....)))))) | -36.3 kcal/mol | 60.8 °C
GATCCGCAGCGGATC ((((((...)))))) | -54.5 kcal/mol | 54.8 °C
GATCCGCATACGGATC ((((((....)))))) | -37.9 kcal/mol | 61.5 °C
GATCCGCATGCGGATC ((((((....)))))) | -30.3 kcal/mol | 69 °C
GATCCGCATTCGGATC ((((((....)))))) | -36.1 kcal/mol | 59.8 °C
GATCCGCCACGGATC ((((((...)))))) | -37 kcal/mol | 57.2 °C
GATCCGCCTCCGGATC ((((((....)))))) | -34.5 kcal/mol | 56.1 °C
GATCCGCCTCGGATC ((((((...)))))) | -30 kcal/mol | 56.7 °C
GATCCGCCTGCGGATC ((((((....)))))) | -40.3 kcal/mol | 69.2 °C
GATCCGCGCTCGGATC ((((((....)))))) | -37.3 kcal/mol | 57.4 °C
GATCCGCGGCGGATC ((((((...)))))) | -50.8 kcal/mol | 57.7 °C
GATCCGCGTACGGATC ((((((....)))))) | -35.3 kcal/mol | 60.4 °C

Sequence | folding enthalpy [1] | Tm [2]
GATCCGCTACCGGATC ((((((....)))))) | -48 kcal/mol | 56.8 °C
GATCCGCTCCCGGATC ((((((....)))))) | -35.8 kcal/mol | 56.9 °C
GATCCGGAGTCGGATC ((((((....)))))) | -36.4 kcal/mol | 55.7 °C
GATCCGGATCCGGATC ((((((....)))))) | -51.4 kcal/mol | 61.3 °C
GATCCGGCAGCGGATC ((((((....)))))) | -37.8 kcal/mol | 59.4 °C
GATCCGGCATCGGATC ((((((....)))))) | -45.5 kcal/mol | 64.8 °C
GATCCGGCCACGGATC ((((((....)))))) | -41.6 kcal/mol | 67.5 °C
GATCCGGCCCGGATC ((((((...)))))) | -30.7 kcal/mol | 58.9 °C
GATCCGGCGCGGATC ((((((...)))))) | -37.1 kcal/mol | 59.3 °C
GATCCGGCGGCGGATC ((((((....)))))) | -41.5 kcal/mol | 58.7 °C
GATCCGGCTCCGGATC ((((((....)))))) | -38.4 kcal/mol | 59.1 °C
GATCCGGCTCGGATC ((((((...)))))) | -39.6 kcal/mol | 59.7 °C
GATCCGGGGTCGGATC ((((((....)))))) | -47.9 kcal/mol | 56.7 °C
GATCCGGGTACGGATC ((((((....)))))) | -36 kcal/mol | 67.9 °C
GATCCGGGTCCGGATC ((((((....)))))) | -39.1 kcal/mol | 62.5 °C
GATCCGGGTGCGGATC ((((((....)))))) | -41 kcal/mol | 63.2 °C
GATCCGGGTTCGGATC ((((((....)))))) | -44.7 kcal/mol | 58.5 °C
GATCCGTAATCGGATC ((((((....)))))) | -34.4 kcal/mol | 57 °C
GATCCGTATGCGGATC ((((((....)))))) | -40.3 kcal/mol | 63.2 °C
GATCCGTCAGCGGATC ((((((....)))))) | -42.6 kcal/mol | 57.4 °C
GATCCGTCCGCGGATC ((((((....)))))) | -36.7 kcal/mol | 61 °C
GATCCGTCTCGGATC ((((((...)))))) | -42.8 kcal/mol | 59.7 °C
GATCCGTGGCGGATC ((((((...)))))) | -41.5 kcal/mol | 56.3 °C
GATCCGTTTCCGGATC ((((((....)))))) | -41.2 kcal/mol | 58.9 °C

— the array DNA melting data of Ke et al. (doi:10.1101/2024.01.08.574731)
